Measured values reported in ChEMBL document CHEMBL4028907, “Semisynthesis and Biological Evaluation of Xanthone Amphiphilics as Selective, Highly Potent Antifungal Agents to Combat Fungal Resistance” (J Med Chem, 2017).
≈ marks a conversion by molar mass, not a printed value.

What was measured:
Assay type in all cases: functional
Candida albicans [1] = test: Antifungal activity against Candida albicans ATCC 10231 after 24 hrs by two fold serial dilution method; conditions: ATCC 10231, 24 h
In short: (§1)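 Candida grown on Sabouraud dextrose agar at 35 °C for 24 h, adjusted to ~5×10^3 CFU/mL. Two-fold dilutions from 100 to 0.78 μg/mL in Sabouraud dextrose broth, incubated at 35 °C for 24 h. MIC is the lowest concentration inhibiting growth by eye and by OD600. CLSI-based with minor modifications.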

Candida albicans [2] = test: Antifungal activity against drug resistant Candida albicans DF2672R after 24 hrs by two fold serial dilution method; in short: as §1
Candida albicans [3] = test: Antifungal activity against Candida albicans DF1976R after 24 hrs by two fold serial dilution method; in short: as §1
Candida albicans [4] = test: Antifungal activity against Candida albicans ATCC90028 after 24 hrs by two fold serial dilution method; conditions: ATCC90028, 24 h; in short: as §1
Candida albicans [5] = test: Antifungal activity against Candida albicans ATCC24433 after 24 hrs by two fold serial dilution method; conditions: ATCC24433, 24 h; in short: as §1
Candida albicans [6] = test: Antifungal activity against Candida albicans ATCC11651 after 24 hrs by two fold serial dilution method; conditions: ATCC11651, 24 h; in short: as §1
Fusarium solani [7] = test: Antifungal activity against Fusarium solani 52628 after 48 hrs by two fold serial dilution method; conditions: Fusarium solani, 52628, 48 h
In short: (§2)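 Moulds grown on potato dextrose agar, 30 °C, 4 days; inoculum adjusted to about 5×10^3 CFU/mL. Two-fold serial dilutions in RPMI-1640 broth, 100 to 0.78 μg/mL final, mixed with equal volume of cell suspension; incubated 30 °C, 48 h. MIC = lowest concentration inhibiting growth, judged visually and by OD530.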

Fusarium solani [8] = test: Antifungal activity against Fusarium solani 62877 after 48 hrs by two fold serial dilution method; conditions: Fusarium solani, 62877, 48 h; in short: as §2
Fusarium solani [9] = test: Antifungal activity against Fusarium solani MYA3636 after 48 hrs by two fold serial dilution method; conditions: MYA3636, 48 h; in short: as §2
Fusarium solani [10] = test: Antifungal activity against Fusarium solani 46492 after 48 hrs by two fold serial dilution method; conditions: Fusarium solani, 46492, 48 h; in short: as §2
Aspergillus brasiliensis = test: Antifungal activity against Aspergillus brasiliensis TCC16404 after 48 hrs by two fold serial dilution method; conditions: TCC16404, 48 h; in short: as §2
Aspergillus flavus [11] = test: Antifungal activity against Aspergillus flavus TCC 204304 after 48 hrs by two fold serial dilution method; conditions: TCC 204304, 48 h; in short: as §2
Aspergillus flavus [12] = test: Antifungal activity against Aspergillus flavus TCC MYA3631 after 48 hrs by two fold serial dilution method; conditions: TCC MYA3631, 48 h; in short: as §2
Aspergillus fumigatus [13] = test: Antifungal activity against Aspergillus fumigatus TCC MYA3626 after 48 hrs by two fold serial dilution method; conditions: TCC MYA3626, 48 h; in short: as §2
Aspergillus fumigatus [14] = test: Antifungal activity against Aspergillus fumigatus TCC 90906 after 48 hrs by two fold serial dilution method; conditions: TCC 90906, 48 h; in short: as §2
Fusarium oxysporum [15] = test: Antifungal activity against Fusarium oxysporum MYA3461 after 48 hrs by two fold serial dilution method; conditions: MYA3461, 48 h; in short: as §2
Fusarium oxysporum [16] = test: Antifungal activity against Fusarium oxysporum 64530 after 48 hrs by two fold serial dilution method; conditions: Fusarium oxysporum, 64530, 48 h; in short: as §2

CC[C@H](C)C[C@H](C)CCCCCCCCC(=O)N[C@H]1C[C@@H](O)[C@@H](NCCN)NC(=O)[C@@H]2[C@@H](O)CCN2C(=O)[C@H]([C@H](O)CCN)NC(=O)[C@H]([C@H](O)[C@@H](O)c2ccc(O)cc2)NC(=O)[C@@H]2C[C@@H](O)CN2C(=O)[C@H]([C@@H](C)O)NC1=O [CASPOFUNGIN]
MIC (Candida albicans [1]): 0.1 µg/mL (≈ 0.0915 µM)
MIC (Candida albicans [2]): 0.2 µg/mL (≈ 0.183 µM)
MIC (Candida albicans [3]): 0.2 µg/mL (≈ 0.183 µM)
MIC (Candida albicans [4]): 0.1 µg/mL (≈ 0.0915 µM)
MIC (Candida albicans [5]): 0.2 µg/mL (≈ 0.183 µM)
MIC (Candida albicans [6]): 0.2 µg/mL (≈ 0.183 µM)
MIC (Fusarium solani [7]): > 50 µg/mL
MIC (Fusarium solani [8]): > 50 µg/mL
MIC (Fusarium solani [9]): > 50 µg/mL
MIC (Fusarium solani [10]): > 50 µg/mL
MIC (Aspergillus brasiliensis): > 50 µg/mL
MIC (Aspergillus flavus [11]): > 50 µg/mL
MIC (Aspergillus flavus [12]): > 50 µg/mL
MIC (Aspergillus fumigatus [13]): > 50 µg/mL
MIC (Aspergillus fumigatus [14]): > 50 µg/mL
MIC (Fusarium oxysporum [15]): > 50 µg/mL
MIC (Fusarium oxysporum [16]): > 50 µg/mL
